{"source": "ChEMBL document CHEMBL1137361", "about": "“WB4101-related compounds: new, subtype-selective alpha1-adrenoreceptor antagonists (or inverse agonists?)” (J Med Chem, 2006)", "key": {"[1]": {"molecular_target": "Alpha adrenergic receptor (1a and 1d) (Homo sapiens) (UniProt P35348+P25100)", "sequence (P25100 whole entry, looked up)": "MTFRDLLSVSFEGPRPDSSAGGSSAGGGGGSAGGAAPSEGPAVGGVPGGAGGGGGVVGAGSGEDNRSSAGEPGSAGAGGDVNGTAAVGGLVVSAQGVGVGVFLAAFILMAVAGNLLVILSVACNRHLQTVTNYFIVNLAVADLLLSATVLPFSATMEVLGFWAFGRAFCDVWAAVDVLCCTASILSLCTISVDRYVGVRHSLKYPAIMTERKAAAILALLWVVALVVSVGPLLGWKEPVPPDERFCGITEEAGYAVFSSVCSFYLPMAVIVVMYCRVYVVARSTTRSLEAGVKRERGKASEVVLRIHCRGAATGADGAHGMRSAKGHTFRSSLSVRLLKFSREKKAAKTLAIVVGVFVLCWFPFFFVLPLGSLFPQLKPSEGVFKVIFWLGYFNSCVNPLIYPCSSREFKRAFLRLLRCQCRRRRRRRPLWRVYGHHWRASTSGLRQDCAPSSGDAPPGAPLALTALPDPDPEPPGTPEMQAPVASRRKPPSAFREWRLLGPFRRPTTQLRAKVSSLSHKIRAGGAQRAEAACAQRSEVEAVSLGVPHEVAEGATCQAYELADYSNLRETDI", "sequence (P35348 whole entry, looked up)": "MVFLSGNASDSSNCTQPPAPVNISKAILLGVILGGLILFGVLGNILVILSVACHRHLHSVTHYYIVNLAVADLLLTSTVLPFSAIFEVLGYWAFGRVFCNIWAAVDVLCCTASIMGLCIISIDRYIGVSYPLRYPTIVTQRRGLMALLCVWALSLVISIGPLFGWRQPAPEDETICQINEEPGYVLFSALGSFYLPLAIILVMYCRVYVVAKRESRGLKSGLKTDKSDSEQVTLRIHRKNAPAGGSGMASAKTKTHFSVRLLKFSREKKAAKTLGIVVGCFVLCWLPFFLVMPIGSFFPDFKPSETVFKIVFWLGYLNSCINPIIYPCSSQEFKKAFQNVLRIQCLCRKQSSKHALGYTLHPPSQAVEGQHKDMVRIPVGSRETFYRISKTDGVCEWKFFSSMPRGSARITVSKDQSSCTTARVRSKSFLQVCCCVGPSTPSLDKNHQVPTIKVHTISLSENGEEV", "experiment": "Selectivity for human adrenergic alpha 1A receptor over human adrenergic alpha 1D receptor"}, "[2]": {"molecular_target": "T1, Alpha-1B adrenergic receptor (Rattus norvegicus, UniProt P15823)", "T1 sequence (P15823 whole entry)": "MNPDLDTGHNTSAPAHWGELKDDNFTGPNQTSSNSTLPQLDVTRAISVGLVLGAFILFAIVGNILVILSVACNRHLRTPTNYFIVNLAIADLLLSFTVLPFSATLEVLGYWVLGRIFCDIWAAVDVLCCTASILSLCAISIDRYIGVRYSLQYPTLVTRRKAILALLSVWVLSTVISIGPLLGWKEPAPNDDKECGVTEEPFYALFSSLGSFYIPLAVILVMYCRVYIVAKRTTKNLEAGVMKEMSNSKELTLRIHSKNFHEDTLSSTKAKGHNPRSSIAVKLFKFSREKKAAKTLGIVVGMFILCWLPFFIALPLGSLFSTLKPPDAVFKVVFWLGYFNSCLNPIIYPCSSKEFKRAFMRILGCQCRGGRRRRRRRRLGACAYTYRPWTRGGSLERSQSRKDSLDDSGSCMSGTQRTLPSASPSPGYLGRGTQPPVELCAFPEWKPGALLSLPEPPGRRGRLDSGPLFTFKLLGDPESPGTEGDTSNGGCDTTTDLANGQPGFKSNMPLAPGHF", "experiment": "Activity at adrenergic alpha 1B receptor assessed as antagonsim of phenylephrine-induced contraction of Sprague-Dawley rat spleen", "type": "functional, tissue-based", "conditions": "read-out: pA2 (converted)", "procedure,_shortened": "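Rat spleen contracted with (-)-phenylephrine. Blocking activity was measured as antagonism of the contraction.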"}, "[3]": {"molecular_target": "T2, Alpha-2A adrenergic receptor (Rattus norvegicus, UniProt P22909)", "T2 sequence (P22909 whole entry)": "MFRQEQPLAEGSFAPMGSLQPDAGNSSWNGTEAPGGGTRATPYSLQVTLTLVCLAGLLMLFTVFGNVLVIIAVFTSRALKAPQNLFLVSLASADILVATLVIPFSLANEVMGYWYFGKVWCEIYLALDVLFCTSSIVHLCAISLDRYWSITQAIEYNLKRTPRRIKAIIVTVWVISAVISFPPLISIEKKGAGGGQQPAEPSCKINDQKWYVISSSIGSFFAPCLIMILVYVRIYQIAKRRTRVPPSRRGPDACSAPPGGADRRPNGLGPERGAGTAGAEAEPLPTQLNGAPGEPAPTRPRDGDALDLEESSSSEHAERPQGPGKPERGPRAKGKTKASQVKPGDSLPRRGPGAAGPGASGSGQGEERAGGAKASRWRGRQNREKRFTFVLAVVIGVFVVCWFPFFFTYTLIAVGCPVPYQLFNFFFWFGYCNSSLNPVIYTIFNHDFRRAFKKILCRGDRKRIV", "experiment": "Activity at adrenergic alpha 2A receptor assessed as antagonism on clonidine-inhibited twitch responses of field-stimulated Sprague-Dawley rat vas deferens", "conditions": "read-out: pA2 (converted)"}, "[4]": {"molecular_target": "Adrenergic receptors; alpha-1 A & B (Homo sapiens) (UniProt P35348+P35368)", "sequence (P35348 whole entry, looked up)": "as the sequence (P35348 whole entry, looked up) above", "sequence (P35368 whole entry, looked up)": "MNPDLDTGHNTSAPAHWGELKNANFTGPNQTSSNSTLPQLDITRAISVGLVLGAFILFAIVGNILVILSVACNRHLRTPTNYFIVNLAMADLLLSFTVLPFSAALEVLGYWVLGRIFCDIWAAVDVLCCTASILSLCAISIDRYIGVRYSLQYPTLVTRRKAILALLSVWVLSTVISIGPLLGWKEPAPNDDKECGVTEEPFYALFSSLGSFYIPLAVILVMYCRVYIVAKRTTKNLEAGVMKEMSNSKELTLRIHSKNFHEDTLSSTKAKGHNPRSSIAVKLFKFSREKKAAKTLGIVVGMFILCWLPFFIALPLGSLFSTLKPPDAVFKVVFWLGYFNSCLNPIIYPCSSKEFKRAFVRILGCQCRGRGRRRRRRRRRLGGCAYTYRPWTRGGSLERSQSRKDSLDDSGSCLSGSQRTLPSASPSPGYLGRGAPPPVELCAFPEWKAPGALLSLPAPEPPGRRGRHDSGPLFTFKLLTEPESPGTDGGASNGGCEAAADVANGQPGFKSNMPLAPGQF", "experiment": "Selectivity for human adrenergic alpha 1B receptor over human adrenergic alpha 1A receptor", "type": "protein assay"}, "[5]": {"experiment": "Selectivity for 5HT1A receptor in rat hippocampus over human adrenergic alpha 1A receptor", "type": "tissue-based"}, "[6]": {"molecular_target": "Alpha adrenergic receptor 1A and 1D (Rattus norvegicus) (UniProt P23944+P43140)", "experiment": "Selectivity for Sprague-Dawley rat adrenergic alpha 1D receptor over adrenergic alpha 1A receptor", "type": "functional"}, "Cavia porcellus [7]": {"species": "Cavia porcellus", "experiment": "Inverse agonist effect on calcium-induced increase in resting tension of calcium-depleted guinea pig thoracic aorta at 10 nM", "type": "functional", "procedure,_shortened": "(§1)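 Guinea pig thoracic aorta was calcium-depleted and preincubated with antagonist, then challenged with Ca2+. The Ca2+-induced increase in resting tone was compared with the increase after the same Ca2+ challenge in the absence of antagonist.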"}, "[8]": {"molecular_target": "T3, Alpha-1D adrenergic receptor (Rattus norvegicus, UniProt P23944)", "T3 sequence (P23944 whole entry)": "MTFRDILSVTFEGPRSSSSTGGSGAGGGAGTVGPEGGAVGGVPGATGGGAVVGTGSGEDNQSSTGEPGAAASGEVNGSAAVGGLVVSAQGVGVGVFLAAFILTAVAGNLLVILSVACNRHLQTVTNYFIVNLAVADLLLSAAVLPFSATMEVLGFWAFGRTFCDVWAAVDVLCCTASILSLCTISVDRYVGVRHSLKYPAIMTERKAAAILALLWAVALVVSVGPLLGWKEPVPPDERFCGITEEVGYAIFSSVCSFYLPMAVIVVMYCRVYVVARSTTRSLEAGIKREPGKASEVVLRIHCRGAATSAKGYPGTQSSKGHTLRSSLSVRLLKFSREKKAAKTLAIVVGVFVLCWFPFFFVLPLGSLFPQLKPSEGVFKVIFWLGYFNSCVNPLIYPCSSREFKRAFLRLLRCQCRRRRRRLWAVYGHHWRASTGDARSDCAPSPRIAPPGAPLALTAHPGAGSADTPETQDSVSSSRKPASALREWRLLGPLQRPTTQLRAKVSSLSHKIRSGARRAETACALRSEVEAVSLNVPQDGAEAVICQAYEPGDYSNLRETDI", "experiment": "Activity at adrenergic alpha 1D receptor assessed as antagonism on noradrenaline-induced contraction of Sprague-Dawley rat thoracic aorta", "type": "functional, tissue-based", "conditions": "read-out: pA2 (converted)", "procedure,_shortened": "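Rat thoracic aorta contracted with (-)-noradrenaline. Blocking activity was measured as antagonism of the contraction.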"}, "Cavia porcellus [9]": {"species": "Cavia porcellus", "experiment": "Inverse agonist effect on calcium-induced increase in resting tension of calcium-depleted guinea pig thoracic aorta at 100 nM", "type": "functional", "procedure,_shortened": "as §1"}, "[10]": {"molecular_target": "T4, Alpha-1A adrenergic receptor (Rattus norvegicus, UniProt P43140)", "T4 sequence (P43140 whole entry)": "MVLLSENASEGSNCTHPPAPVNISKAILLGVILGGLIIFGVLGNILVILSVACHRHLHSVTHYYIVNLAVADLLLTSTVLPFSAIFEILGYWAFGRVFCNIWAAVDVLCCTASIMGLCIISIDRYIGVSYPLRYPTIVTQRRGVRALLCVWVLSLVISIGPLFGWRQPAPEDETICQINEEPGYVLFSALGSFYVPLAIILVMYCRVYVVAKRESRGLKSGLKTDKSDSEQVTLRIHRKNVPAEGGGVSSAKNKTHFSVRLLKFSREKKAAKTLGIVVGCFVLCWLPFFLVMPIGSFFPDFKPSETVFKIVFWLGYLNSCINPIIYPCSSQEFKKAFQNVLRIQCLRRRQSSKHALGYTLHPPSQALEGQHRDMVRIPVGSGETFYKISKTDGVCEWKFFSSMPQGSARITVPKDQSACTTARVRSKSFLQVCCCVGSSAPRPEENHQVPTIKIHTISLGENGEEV", "experiment": "Activity at adrenergic alpha 1A receptor assessed as antagonsim of noradrenaline-induced contraction of […]", "type": "functional, tissue-based, Sprague-Dawley", "conditions": "read-out: pA2 (converted)", "procedure,_shortened": "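Rat vas deferens, prostatic portion. Contraction was induced with (-)-noradrenaline, and blocking activity was measured as antagonism of that contraction.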"}}, "note": "The source made the active and inactive calls. The calls are words filed in the database; no cut-off is given here.", "data": [{"smiles": "COc1ccc2ccccc2c1OCCNC[C@H]1COc2ccccc2O1", "values": [{"measurement": "Selectivity ratio", "setting": "[1]", "result": 4.2}, {"measurement": "Kb", "setting": "[2]", "result": 0.204, "unit": "nM"}, {"measurement": "Kb", "setting": "[3]", "result": 1350, "unit": "nM"}, {"measurement": "Selectivity ratio", "setting": "[4]", "result": 10}, {"measurement": "Selectivity ratio", "setting": "[5]", "result": 7.1}, {"measurement": "Selectivity ratio", "setting": "[6]", "result": 0.02}, {"measurement": "Activity", "setting": "Cavia porcellus [7]", "result": "Active"}, {"measurement": "Kb", "setting": "[8]", "result": 0.0209, "unit": "nM"}]}, {"smiles": "COc1ccc(-c2ccccc2)cc1OCCNC[C@H]1COc2ccccc2O1", "values": [{"measurement": "Selectivity ratio", "setting": "[1]", "result": 2.7}, {"measurement": "Kb", "setting": "[2]", "result": 135, "unit": "nM"}, {"measurement": "Selectivity ratio", "setting": "[4]", "result": 1.9}, {"measurement": "Selectivity ratio", "setting": "[5]", "result": 9.3}, {"measurement": "Selectivity ratio", "setting": "[6]", "result": "< 0.006"}, {"measurement": "Kb", "setting": "[8]", "result": 61.7, "unit": "nM"}]}, {"smiles": "COc1ccc2ccccc2c1OCCNC[C@@H]1COc2ccccc2O1", "values": [{"measurement": "Selectivity ratio", "setting": "[1]", "result": 4.9}, {"measurement": "Kb", "setting": "[2]", "result": 14.8, "unit": "nM"}, {"measurement": "Kb", "setting": "[3]", "result": 631, "unit": "nM"}, {"measurement": "Selectivity ratio", "setting": "[4]", "result": 18.6}, {"measurement": "Selectivity ratio", "setting": "[5]", "result": 14.8}, {"measurement": "Selectivity ratio", "setting": "[6]", "result": 0.17}, {"measurement": "Activity", "setting": "Cavia porcellus [7]", "result": "inactive"}, {"measurement": "Kb", "setting": "[8]", "result": 10, "unit": "nM"}]}, {"smiles": "COc1cc(-c2ccccc2)ccc1OCCNC[C@H]1COc2ccccc2O1", "values": [{"measurement": "Selectivity ratio", "setting": "[1]", "result": 2.5}, {"measurement": "Kb", "setting": "[2]", "result": 132, "unit": "nM"}, {"measurement": "Selectivity ratio", "setting": "[4]", "result": 2.1}, {"measurement": "Selectivity ratio", "setting": "[5]", "result": 0.9}, {"measurement": "Selectivity ratio", "setting": "[6]", "result": 0.14}, {"measurement": "Kb", "setting": "[8]", "result": 107, "unit": "nM"}]}, {"smiles": "COc1cccc(OC)c1OCCNC[C@H]1COc2cc3ccccc3cc2O1", "values": [{"measurement": "Selectivity ratio", "setting": "[1]", "result": 12.3}, {"measurement": "Kb", "setting": "[2]", "result": 2450, "unit": "nM"}, {"measurement": "Kb", "setting": "[3]", "result": "> 10000", "unit": "nM"}, {"measurement": "Selectivity ratio", "setting": "[4]", "result": 26.3}, {"measurement": "Selectivity ratio", "setting": "[5]", "result": 10.2}, {"measurement": "Selectivity ratio", "setting": "[6]", "result": 0.05}, {"measurement": "Kb", "setting": "[8]", "result": 182, "unit": "nM"}]}, {"smiles": "COc1cccc(OC)c1OCCNC[C@H]1COc2cc3c(cc2O1)CCCC3", "values": [{"measurement": "Selectivity ratio", "setting": "[1]", "result": 13.5}, {"measurement": "Kb", "setting": "[2]", "result": 2630, "unit": "nM"}, {"measurement": "Selectivity ratio", "setting": "[4]", "result": 22.9}, {"measurement": "Selectivity ratio", "setting": "[5]", "result": 14.5}, {"measurement": "Selectivity ratio", "setting": "[6]", "result": "< 0.4"}, {"measurement": "Kb", "setting": "[8]", "result": 4370, "unit": "nM"}]}, {"smiles": "COc1cccc(-c2ccccc2)c1OCCNC[C@H]1COc2ccccc2O1", "values": [{"measurement": "Selectivity ratio", "setting": "[1]", "result": 2.8}, {"measurement": "Kb", "setting": "[2]", "result": 7.59, "unit": "nM"}, {"measurement": "Selectivity ratio", "setting": "[4]", "result": 14.8}, {"measurement": "Selectivity ratio", "setting": "[5]", "result": 5.8}, {"measurement": "Selectivity ratio", "setting": "[6]", "result": 0.2}, {"measurement": "Activity", "setting": "Cavia porcellus [7]", "result": "inactive"}, {"measurement": "Kb", "setting": "[8]", "result": 1.02, "unit": "nM"}]}, {"smiles": "COc1ccc2ccccc2c1OCCNC[C@H]1COc2cc3c(cc2O1)CCCC3", "values": [{"measurement": "Activity", "setting": "Cavia porcellus [9]", "result": "Active"}, {"measurement": "Selectivity ratio", "setting": "[1]", "result": 2.2}, {"measurement": "Kb", "setting": "[2]", "result": "> 10000", "unit": "nM"}, {"measurement": "Kb", "setting": "[3]", "result": "> 10000", "unit": "nM"}, {"measurement": "Selectivity ratio", "setting": "[4]", "result": 5.6}, {"measurement": "Selectivity ratio", "setting": "[5]", "result": 25.7}, {"measurement": "Selectivity ratio", "setting": "[6]", "result": 245}, {"measurement": "Kb", "setting": "[10]", "result": 42.7, "unit": "nM"}, {"measurement": "Kb", "setting": "[8]", "result": 2570, "unit": "nM"}]}, {"smiles": "COc1ccc2c(c1OCCNC[C@H]1COc3ccccc3O1)CCCC2", "values": [{"measurement": "Selectivity ratio", "setting": "[1]", "result": 5.1}, {"measurement": "Kb", "setting": "[2]", "result": 4.47, "unit": "nM"}, {"measurement": "Selectivity ratio", "setting": "[4]", "result": 6.8}, {"measurement": "Selectivity ratio", "setting": "[5]", "result": 3}, {"measurement": "Selectivity ratio", "setting": "[6]", "result": 0.04}, {"measurement": "Kb", "setting": "[8]", "result": 4.07, "unit": "nM"}]}]}
